Key:
[1] = target: T1, Acyl-CoA desaturase 1 (Rattus norvegicus, UniProt P07308); test: Inhibition of SCD1 in rat liver microsomes; parameters: species or system Microsome
T1 sequence (P07308 whole entry): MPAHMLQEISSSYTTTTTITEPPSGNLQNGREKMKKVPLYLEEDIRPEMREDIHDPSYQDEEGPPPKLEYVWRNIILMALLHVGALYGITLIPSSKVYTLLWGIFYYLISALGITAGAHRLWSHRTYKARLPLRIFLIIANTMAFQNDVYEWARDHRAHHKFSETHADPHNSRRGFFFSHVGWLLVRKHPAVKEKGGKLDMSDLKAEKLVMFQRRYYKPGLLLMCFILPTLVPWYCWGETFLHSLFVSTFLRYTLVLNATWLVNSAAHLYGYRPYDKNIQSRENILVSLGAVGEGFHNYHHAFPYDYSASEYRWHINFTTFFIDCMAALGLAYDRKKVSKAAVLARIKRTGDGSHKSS

[2] = AUC in rat at 10 mg/kg, po; format: ADME, organism-based; parameters: dose 10 mg/kg, route oral; settings: plasma
How it was run: (§1)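 Rats dosed 10 mg/kg PO and 2 mg/kg IV; plasma concentration sampled over time for parent and its acid metabolite; each time point is the average of two animals.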

[3] = AUC in rat at 2 mg/kg, iv; format: ADME, organism-based; parameters: dose 2 mg/kg, route intravenous; settings: plasma; how it was run: as §1
[4] = tested on: Rattus norvegicus; test: Stability in rat assessed as AUC of 6-(4-(2-(trifluoromethyl)phenoxy)piperidin-1-yl)pyridazine-3-carboxylic acid at 10 mg/kg, po; format: ADME, organism-based; parameters: dose 10 mg/kg, route oral; settings: in vivo; how it was run: as §1
[5] = Half life in rat at 10 mg/kg, po or 2 mg/kg, iv; format: ADME, organism-based; settings: in vivo; how it was run: as §1
[6] = Bioavailability in rat at 10 mg/kg, po or 2 mg/kg, iv; format: ADME, organism-based; settings: in vivo; how it was run: as §1
[7] = target: T2, Cytochrome P450 3A4 (Homo sapiens, UniProt P08684); test: Inhibition of CYP3A4; format: ADME
T2 sequence (P08684 whole entry): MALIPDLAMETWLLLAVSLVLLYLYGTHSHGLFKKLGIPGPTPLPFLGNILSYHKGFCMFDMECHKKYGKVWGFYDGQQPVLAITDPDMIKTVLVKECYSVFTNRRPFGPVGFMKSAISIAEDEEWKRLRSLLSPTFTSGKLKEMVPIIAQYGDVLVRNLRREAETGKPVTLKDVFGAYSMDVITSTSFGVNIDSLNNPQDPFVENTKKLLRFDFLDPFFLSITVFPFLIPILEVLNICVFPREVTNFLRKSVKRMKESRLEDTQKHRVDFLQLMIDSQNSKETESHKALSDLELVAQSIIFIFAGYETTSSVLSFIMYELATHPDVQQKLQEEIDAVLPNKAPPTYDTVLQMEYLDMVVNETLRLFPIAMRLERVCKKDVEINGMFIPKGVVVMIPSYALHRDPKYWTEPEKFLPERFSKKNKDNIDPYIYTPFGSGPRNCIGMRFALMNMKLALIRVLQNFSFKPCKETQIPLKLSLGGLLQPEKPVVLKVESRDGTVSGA

[8] = target: T3, Cytochrome P450 2D6 (Homo sapiens, UniProt P10635); test: Inhibition of CYP2D6; format: ADME
T3 sequence (P10635 whole entry): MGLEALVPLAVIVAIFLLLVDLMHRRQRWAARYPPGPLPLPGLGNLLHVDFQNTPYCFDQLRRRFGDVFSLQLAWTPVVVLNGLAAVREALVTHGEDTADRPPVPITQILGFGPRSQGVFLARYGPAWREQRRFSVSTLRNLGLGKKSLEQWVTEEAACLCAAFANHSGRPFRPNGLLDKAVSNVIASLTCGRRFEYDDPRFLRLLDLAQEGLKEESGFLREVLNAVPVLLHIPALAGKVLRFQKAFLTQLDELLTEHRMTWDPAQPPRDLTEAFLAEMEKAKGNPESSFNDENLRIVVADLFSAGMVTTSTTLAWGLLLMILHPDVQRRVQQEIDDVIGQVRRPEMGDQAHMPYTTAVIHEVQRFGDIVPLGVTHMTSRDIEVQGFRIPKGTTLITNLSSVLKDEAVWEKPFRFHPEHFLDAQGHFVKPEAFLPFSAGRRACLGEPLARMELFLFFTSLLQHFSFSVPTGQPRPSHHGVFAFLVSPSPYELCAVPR

[9] = tested on: Mus musculus; test: Inhibition of stearoyl-CoA […] in high-carbohydrate diet-fed mouse liver dosed orally assessed as conversion of [14C]stearic acid to [14C]oleic acid; format: functional; settings: po
How it was run: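 Mice on a high-carbohydrate diet given compound PO, then IV 14C-stearic acid tracer 1 h later; livers collected 2 h after tracer and lipids analysed.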

[10] = Oral bioavailability in rat; format: ADME, organism-based; settings: in vivo
[11] = Oral bioavailability in mouse; format: ADME, organism-based; settings: in vivo
[12] = Half life in mouse; format: ADME, organism-based; settings: in vivo
[13] = Half life in rat; format: ADME, organism-based; settings: in vivo
[14] = target: T2, Cytochrome P450 3A4; test: Inhibition of CYP3A4 up to 30 uM; format: ADME
[15] = target: T3, Cytochrome P450 2D6; test: Inhibition of CYP2D6 up to 30 uM; format: ADME
[16] = tested on: Mus musculus; test: Toxicity in DIO mouse assessed as alopecia at 5 mg/kg qd for 1 week; format: organism-based; parameters: dose 5 mg/kg; settings: in vivo, 168 h
[17] = tested on: Mus musculus; test: Toxicity in DIO mouse assessed as partial eye closure at 5 mg/kg qd for 1 week; format: organism-based; parameters: dose 5 mg/kg; settings: in vivo, 168 h
[18] = tested on: Mus musculus; test: Toxicity in diet-induced obese chronic po dosed mouse; settings: in vivo

| Compound | IC50 [1] | further results |
| --- | --- | --- |
| O=C(NCCC1CC1)c1ccc(N2CCN(C(=O)c3ccccc3C(F)(F)F)CC2)nn1 | 322 nM | – |
| c1ccc(OC2CCN(c3ccc(-n4ccnc4)nn3)CC2)cc1 | 1890 nM | – |
| CC(C)(C)c1nnc(-c2ccc(N3CCC(Oc4ccccc4C(F)(F)F)CC3)nn2)o1 | 980 nM | – |
| N#Cc1ccccc1OC1CCN(c2ccc(-n3ccnc3)nn2)CC1 | 236 nM | – |
| CCc1cccc(OC2CCN(c3ccc(-n4ccnc4)nn3)CC2)c1 | 38 nM | – |
| FC(F)(F)c1ccc(OC2CCN(c3ccc(-n4ccnc4)nn3)CC2)cc1 | 371 nM | – |
| Brc1cccc(OC2CCN(c3ccc(-n4ccnc4)nn3)CC2)c1 | 23 nM | – |
| c1cn(-c2ccc(N3CCC(Oc4ccc5c(c4)CCC5)CC3)nn2)cn1 | 62 nM | – |
| COc1ccccc1OC1CCN(c2ccc(-n3ccnc3)nn2)CC1 | 543 nM | – |
| FC(F)(F)c1ccccc1OC1CCN(c2ccc(-c3nnco3)nn2)CC1 | 22 nM | – |
| CC(=O)c1ccccc1OC1CCN(c2ccc(-n3ccnc3)nn2)CC1 | 34 nM | – |
| CC(C)(C)c1nnc(-c2ccc(N3CCC(Oc4ccccc4C(F)(F)F)CC3)nn2)s1 | 710 nM | – |
| Cc1ccccc1OC1CCN(c2ccc(-n3ccnc3)nn2)CC1 | 39 nM | – |
| Cc1cccc(OC2CCN(c3ccc(-n4ccnc4)nn3)CC2)c1 | 251 nM | – |
| CC(C)Cc1nnc(-c2ccc(N3CCC(Oc4ccccc4C(F)(F)F)CC3)nn2)s1 | 37 nM | – |
| Cc1ccc(OC2CCN(c3ccc(-n4ccnc4)nn3)CC2)cc1 | 527 nM | – |
| O=C(O)c1ccc(N2CCC(Oc3ccccc3C(F)(F)F)CC2)nn1 | 10000 nM | – |
| c1cc(OC2CCN(c3ccc(-n4ccnc4)nn3)CC2)c2cc[nH]c2c1 | 162 nM | – |

Stronger by IC50 [1], values ahead:

| IC50 [1] | Compound | further results |
| --- | --- | --- |
| 19 nM | FC(F)(F)c1cccc(OC2CCN(c3ccc(-n4ccnc4)nn3)CC2)c1 | – |
| 16 nM | NC(=O)c1ccc(N2CCC(Oc3ccccc3C(F)(F)F)CC2)nn1 | AUC [2]: 0.9 µM·h; AUC [3]: 1.9 µM·h; AUC [4]: 179 µM·h; half-life [5]: 0.54 h; bioavailability [6]: 10% |
| 15 nM | CC(C)Cc1nnc(-c2ccc(N3CCC(Oc4ccccc4C(F)(F)F)CC3)nn2)o1 | – |
| 14 nM | O=C(NCCC1CC1)c1ccc(N2CCC(Oc3ccccc3C(F)(F)F)CC2)nn1 | – |
| 10 nM | c1cc2c(c(OC3CCN(c4ccc(-n5ccnc5)nn4)CC3)c1)CCC2 | – |
| 8.8 nM | CC(C)c1nnc(-c2ccc(N3CCC(Oc4ccccc4C(F)(F)F)CC3)nn2)s1 | – |
| 6.1 nM | Oc1nnc(-c2ccc(N3CCC(Oc4ccccc4C(F)(F)F)CC3)nn2)s1 | – |
| 6 nM | Cc1nnc(-c2ccc(N3CCC(Oc4ccccc4C(F)(F)F)CC3)nn2)o1 | – |
| 5 nM | Brc1ccccc1OC1CCN(c2ccc(-n3ccnc3)nn2)CC1 | – |
| 4 nM | CCc1ccccc1OC1CCN(c2ccc(-n3ccnc3)nn2)CC1 | – |
| 4 nM | FC(F)(F)c1ccccc1OC1CCN(c2ccc(-n3ccnc3)nn2)CC1 | half-life [5]: 1.2 h; bioavailability [6]: 53%; IC50 [7]: 400 nM; IC50 [8]: 300 nM |
| 3.9 nM | CC(C)c1nnc(-c2ccc(N3CCC(Oc4ccccc4C(F)(F)F)CC3)nn2)o1 | – |
| 3.2 nM | OCc1nnc(-c2ccc(N3CCC(Oc4ccccc4C(F)(F)F)CC3)nn2)s1 | – |
| 2.9 nM | OCc1nnc(-c2ccc(N3CCC(Oc4ccccc4C(F)(F)F)CC3)nn2)o1 | – |
| 2.3 nM | Cc1nnc(-c2ccc(N3CCC(Oc4ccccc4C(F)(F)F)CC3)nn2)s1 | ED50 [9]: 1 mg/kg; bioavailability [10]: 38%; bioavailability [11]: 73%; half-life [12]: 6.4 h; half-life [13]: 6 h; inhibition (INH) [14]: Not Active; inhibition (INH) [15]: Not Active; Activity [16]: Toxic; Activity [17]: Toxic; Activity [18]: Toxic |

Reference: ChEMBL document CHEMBL1153209, “Synthesis and biological activity of a potent and orally bioavailable SCD inhibitor (MF-438)” (Bioorg Med Chem Lett, 2010)
